# Source: PubChem
# The list is not random: actives were taken first. Their share in the collection is about 2.3%.
# ADAM10 inh = inhibitors of human ADAM10 | O14672 | recombinant ADAM10, EDANS/DABCYL FRET peptide cleavage, 3 h | inhibition, % at 7 µM | 0.62% of 370,000 active;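 active = inhibition above a per-campaign cutoff equal to the mean of compounds falling between control-based bounds plus 3 SD, cut at about 20% in these data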;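 also: 0% = DMSO wells while the 100% control is not disclosed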
# PLC-beta3 inh = PLC-beta3 (human) inhibition, primary screen. AID 720704. 0.18% of 370,000 active. Purified PLC-beta3, fluorogenic substrate, fluorescence. inhibition, % at 12.2 µM. Q01970;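 also: 0% = median of compound wells on plate and 100% = full blocker control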
# Tn7 DDE FP = DD(E)-Tn7 binding inhibition, primary FP screen; inhibition, % at 8.3 µM; AID 720508; FP displacement of FITC-Tn7 peptide from fibrin DD(E); 0% = median of compound wells per plate; 0.13% of 370,000 active; P02675;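 active = inhibition above the mean of compounds falling within the control limits plus 3 SD of them, cut at about 14% in these data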;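 also: 0% = plate median of compound wells and 100% = 10 µM Aha-Tn7 peptide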
#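 system = human fibrin DD(E) protein | quantity = DD(E) 2 µM final | medium = Tris/NaCl/CaCl2 buffer, pH 7.8 | also added = labelled Tn7 tracer, 0.1 µM | compound dosing = single point at 8.3 µM | timing = compound with protein 10 min, then 3 h after probe, room temperature | signal = FP measurement | benchmarks = Aha-Tn7 high control | repeats = one replicate per compound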
# PLC-gamma1 inh = PLC-gamma1 (human) inhibition, primary screen. 0.84% of 370,000 active. purified PLC-gamma1, fluorogenic substrate, fluorescence. inhibition, % at 12.2 µM. P19174; in the data active = inhibition above about 9.5%
# Tn6 DDE FP = DD(E)-Tn6 binding inhibition, primary FP screen | P02675 | Fibrin DD(E) TRITC-Tn6 fluorescence polarization displacement | inhibition, % at 8.3 µM | 0.21% of 370,000 active | AID 720509;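 active = inhibition above a per-campaign cutoff: mean of compounds within control limits plus 3 SD, cut at about 15% in these data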;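 also: 0% = median of all compound wells on the plate and 100% = blocking peptide control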
# ADAM17 inh = inhibits human ADAM17; P78536; inhibition, % at 6.95 µM; 0.83% of 370,000 active; recombinant ADAM17, EDANS/DABCYL FRET peptide cleavage;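 active = inhibition above the mean of compounds lying between control limits plus 3 SD, set per campaign, cut at about 8.5% in these data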;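 also: 0% = DMSO-only wells as the low control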
# ADAM10 counter = counter-screen for ADAM17 exosite inhibitors: inhibitors of human ADAM10. shares compounds with ADAM17 inh. AID 743256. inhibition, % at 6.95 µM. recombinant ADAM10, EDANS/DABCYL FRET peptide cleavage, 3 h. 47% of 2,900 active;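 active = mean inhibition over the triplicate runs exceeds the activity threshold set in the earlier primary screen, cut at about 20% in these data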;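 also: 0% = DMSO wells and 100% = marimastat wells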
# ADAM17 confirm = human ADAM17 inhibition, confirmation. shares compounds with ADAM17 inh. recombinant ADAM17, EDANS/DABCYL QFRET peptide cleavage. inhibition, % at 6.95 µM. 65% of 2,900 active. AID 743257;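 active = mean inhibition across replicates above the hit cutoff set in the primary screen, cut at about 8.5% in these data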;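 also: 0% = DMSO wells and 100% = marimastat wells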
# PLCgamma1 ctr = inhibits human PLC-gamma1 in PLC-beta3 counter-screen; shares compounds with PLC-gamma1 inh; purified PLC-gamma1, fluorogenic substrate, fluorescence; inhibition, % at 12.3 µM; 3.1% of 3,300 active; AID 743258; in the data active = inhibition above about 9.5%
# PLCb3 confirm = confirmation of human PLC-beta3 inhibitors; purified PLC-beta3, fluorogenic substrate fluorescence; shares compounds with PLC-gamma1 inh; 1% of 3,300 active; inhibition, % at 12.3 µM
# Numbers without * were called inactive; · = not tested or not shown. Rule as the data show it, unless noted: active = inhibition above about 11%; inactive = the rest.
SMILES,ADAM10 inh,PLC-beta3 inh,Tn7 DDE FP,PLC-gamma1 inh,Tn6 DDE FP,ADAM17 inh,ADAM10 counter,ADAM17 confirm,PLCgamma1 ctr,PLCb3 confirm
O=S1(=O)CCN(Cc2ccc(Cl)cc2)CC1,13,10,-7,14*,1,9.2*,-8,1,-8,-3
CN1C(C(=O)Nc2cccc(O)c2)=CC(c2cccs2)=NS1(=O)=O,13,6,-4,10*,-3,9.7*,18,7,7,3
Cc1ccc(S(=O)(=O)Nc2ccccc2CNc2ccc(Br)cn2)cc1,10,-4,-4,0,-1,4,·,·,·,·
Cc1ccc(S(=O)(=O)N2C3CCCCC3O[C@H]2CC(=O)c2ccc(F)cc2)cc1 (some centres undefined),13,-1,-9,11*,-3,9.6*,9,6,-6,-4
CCSc1cc(N2CCCC2)nc(-c2ccc(F)cc2)n1,5,11*,-2,9,-2,7,·,·,-6,-4
CN(CCOc1ccccc1)C(=O)c1ccc2c(c1)OCO2,-17,-8,0,3,-1,-1,·,·,·,·
C=CCCC(=O)N1CCCC(Cc2cccc(Cl)c2)(C(=O)OCC)C1 (centres undefined),10,2,-4,12*,-8,9.1*,-6,0,-3,-7
O=C(/C=C(/c1ccc(Cl)cc1)n1cncn1)c1ccccc1,9,11*,-2,7,3,9.7*,3,4,-4,0
COc1ccc(N2C(=O)C3C(C2=O)C3(c2ccccc2)c2ccccc2)cc1 (centres undefined),17,-1,-3,12*,2,13*,9,7,-3,-5
Cc1cc(F)cc(-c2cc(C(=O)NCc3cccc(Cl)c3)[nH]n2)c1,12,2,1,10*,-5,9.1*,6,2,-5,-6
CCCCC[C@H](C)N1C[C@H](COCc2ccccc2)Oc2cc(N3CCC[C@@H]3CO)ccc2S1(=O)=O,9,2,-1,-2,-4,6,·,·,·,·
CCC(=O)N1CCCC1(C)C(=O)Nc1ccc2scnc2c1 (centres undefined),14,8,0,12*,1,6,·,·,-2,-14
O=C(CC1SCCNC1=O)Nc1cc(Cl)cc(Cl)c1 (centres undefined),12,12*,-5,3,1,4,·,·,2,-3
Cc1cccc(Nc2nc(N)nc(N)c2N=O)c1,-4,5,1,4,-4,2,·,·,·,·
COc1cccc(-c2ccc3ncnc(NCc4ccc5c(c4)OCO5)c3c2)c1,16,12*,-7,11*,-6,11*,-4,2,-8,-5
O=C(CNc1cccc(S(=O)(=O)N2CCCC2)c1)Nc1ccc(C(F)(F)F)cc1,11,-1,4,1,-2,6,·,·,·,·
CCCCNS(=O)(=O)/C=C/c1cc(C)ccc1CNC(=O)OC(C)(C)C,7,3,0,-2,-2,3,·,·,·,·
COc1ccc2cc(CCNC(=O)c3cccc([N+](=O)[O-])c3)c(=O)[nH]c2c1,4,-1,1,0,2,-2,·,·,·,·
CN1C2=NC(c3ccccc3)CC(=O)N2/C(=C\c2ccccc2)C1c1ccccc1C(F)(F)F (centres undefined),2,2,7,-3,4,-1,·,·,·,·
C=CCN1C(=O)[C@@H](CC(=O)NCCC(C)C)[C@]2(C(=O)OCC)CCCCC/C=C/12,-4,0,13,-2,1,-2,·,·,·,·
